Activity calls are given as the source filed them. The calls are words filed in the database; no cut-off is given here.
Experiments:
LNCaP [1] = test: Inhibition of prostate specific antigen expression in human LNCAP cells at 0.625 to 5 uM in presence of fetal bovine serum; type: functional, cell-based
[2] = target: T1, Androgen receptor (Rattus norvegicus) (UniProt P15207); test: Antagonist activity at androgen receptor in rat prostate gland at 1.25 to 10 uM by luciferase reporter gene assay; type: functional, tissue-based
T1 sequence (whole entry): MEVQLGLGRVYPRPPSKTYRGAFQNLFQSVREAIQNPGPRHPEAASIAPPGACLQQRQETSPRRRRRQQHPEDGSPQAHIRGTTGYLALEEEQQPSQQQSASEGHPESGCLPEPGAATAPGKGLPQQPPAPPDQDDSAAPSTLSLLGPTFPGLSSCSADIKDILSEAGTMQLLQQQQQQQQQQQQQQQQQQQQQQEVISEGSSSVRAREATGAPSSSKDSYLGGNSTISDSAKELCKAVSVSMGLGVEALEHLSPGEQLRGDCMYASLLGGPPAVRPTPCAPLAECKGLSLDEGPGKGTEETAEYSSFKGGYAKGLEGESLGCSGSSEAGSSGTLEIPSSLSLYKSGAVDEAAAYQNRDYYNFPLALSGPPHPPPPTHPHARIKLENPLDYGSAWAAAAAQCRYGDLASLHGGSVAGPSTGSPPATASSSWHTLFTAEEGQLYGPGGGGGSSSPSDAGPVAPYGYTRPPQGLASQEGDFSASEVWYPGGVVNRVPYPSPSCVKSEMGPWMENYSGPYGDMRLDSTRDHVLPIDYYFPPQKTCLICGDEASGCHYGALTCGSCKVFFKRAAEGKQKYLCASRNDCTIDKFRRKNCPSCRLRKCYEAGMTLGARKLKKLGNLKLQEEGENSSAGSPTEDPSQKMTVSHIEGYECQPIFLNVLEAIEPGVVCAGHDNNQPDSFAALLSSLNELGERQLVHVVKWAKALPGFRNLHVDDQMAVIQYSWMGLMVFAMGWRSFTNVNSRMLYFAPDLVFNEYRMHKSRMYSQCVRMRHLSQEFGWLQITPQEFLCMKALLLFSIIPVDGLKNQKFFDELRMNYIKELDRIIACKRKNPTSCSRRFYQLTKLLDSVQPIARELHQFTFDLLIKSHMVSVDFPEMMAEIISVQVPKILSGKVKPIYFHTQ

LNCaP [3] = test: Inhibition of prostate specific antigen expression in human LNCAP cells at 1.25 to 10 uM in presence of fetal bovine serum; type: functional, cell-based
LNCaP [4] = test: Inhibition of prostate specific antigen secretion in human LNCAP cells expressing androgen receptor at 100 to 1000 nM in presence of charcoal stripped serum; type: functional, cell-based
Method in brief: (§1)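 LNCaP/AR cells were made by viral infection with an AR cDNA to express 3–5 fold higher AR levels, mimicking CRPC. They were assayed in charcoal-stripped serum to mimic androgen depletion. Read-out was PSA level, with DMSO as the vehicle.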

LNCaP [5] = test: Inhibition of prostate specific antigen expression in human LNCAP cells at 100 to 1000 nM in presence of fetal bovine serum; type: functional, cell-based
LNCaP [6] = test: Inhibition of prostate specific antigen expression in human LNCAP cells at 0.625 to 20 uM in presence of fetal bovine serum; type: functional, cell-based
[7] = target: T1, Androgen receptor (Rattus norvegicus); test: Antagonist activity at androgen receptor in rat prostate gland at 0.625 to 20 uM by luciferase reporter gene assay; type: functional, tissue-based
LNCaP [8] = test: Inhibition of prostate specific antigen secretion in human LNCAP cells expressing androgen receptor at 1.25 to 10 uM in presence of charcoal stripped serum; type: functional, cell-based; method in brief: as §1
LNCaP [9] = test: Inhibition of prostate specific antigen expression in human LNCAP cells in presence of fetal bovine serum; type: functional, cell-based

## Cc1ccccc1N1C(=S)N(c2ccc(C#N)c(C(F)(F)F)c2)C(=O)C12CCC2
LNCaP [1]
  Activity: Active

## Cc1ccc(N2C(=S)N(c3ccc(C#N)c(C(F)(F)F)c3)/C(=N\C(=S)Nc3ccc(C#N)c(C(F)(F)F)c3)C2(C)C)cc1
[2]
  Activity: Active
LNCaP [3]
  Activity: Active

## CNC(=O)c1ccc(N2C(=S)N(c3ccc(C#N)c(C(F)(F)F)c3)C(=O)C2(C)C)cc1F
LNCaP [4]
  Activity: Active

## Cc1ccc(N2C(=S)N(c3ccc(C#N)c(C(F)(F)F)c3)C(=N)C23CCC3)cc1
LNCaP [1]
  Activity: Active
LNCaP [3]
  Activity: Active

## N#CCCCc1ccc(N2C(=S)N(c3ccc(C#N)c(C(F)(F)F)c3)C(=O)C23CCC3)cc1
LNCaP [5]
  Activity: Active

## CC1(C)C(=O)N(c2ccc(C#N)c(C(F)(F)F)c2)C(=S)N1c1ccc(N)cc1
LNCaP [6]
  Activity: Active
[7]
  Activity: Active

## CNC(=O)CCc1ccc(N2C(=S)N(c3ccc(C#N)c(C(F)(F)F)c3)C(=O)C23CCC3)cc1
LNCaP [8]
  inhibition: Active

## CNC(=O)c1ccc(N2C(=S)N(c3ccc(C#N)c(C(F)(F)F)c3)C(=O)C2(C)C)cc1
[2]
  Activity: Active

## N#Cc1ccc(N2C(=O)C3(CCC3)N(c3ccc(/C=C/CO)cc3)C2=S)cc1C(F)(F)F
LNCaP [9]
  IC50: 100 nM

## CCC1(CC)C(=O)N(c2ccc(C#N)c(C(F)(F)F)c2)C(=S)N1c1ccc(C)cc1
[7]
  Activity: inactive

## Cc1ccc(N2C(=S)N(c3ccc(C#N)c(C(F)(F)F)c3)C(=N)C2(C)C)cc1
LNCaP [1]
  Activity: Active

## CCC1(CC)C(=O)N(c2ccc(C)cc2)C(=S)N1c1ccc(C#N)c(C(F)(F)F)c1
[7]
  Activity: inactive

## CCC1(C)C(=O)N(c2ccc(C)cc2)C(=S)N1c1ccc(C#N)c(C(F)(F)F)c1 (stereo not drawn)
[7]
  Activity: inactive

## CC1(C)C(=S)N(c2ccc(C#N)c(C(F)(F)F)c2)C(=S)N1c1ccc(O)cc1
LNCaP [1]
  Activity: Active

## Cc1ccc(N2CC(=O)N(c3ccc(C#N)c(C(F)(F)F)c3)C2=S)cc1
[7]
  Activity: inactive

## CC1(C)C(=O)N(c2ccc(C#N)c(C(F)(F)F)c2)C(=O)N1c1ccc(O)cc1
[2]
  Activity: Active
LNCaP [1]
  Activity: Active

## Cc1ccc(N2C(=S)N(c3ccc(C#N)c(C(F)(F)F)c3)C(=O)C2(C)CF)cc1 (stereo not drawn)
LNCaP [1]
  Activity: Active

## CC1(C)C(=O)N(c2ccc(C#N)c(C(F)(F)F)c2)C(=S)N1CCCCCCCN=[N+]=[N-]
LNCaP [6]
  Activity: Active

## Cc1ccc(N2C(=S)N(c3ccc(C#N)c(C(F)(F)F)c3)/C(=N\C(=S)Nc3ccccc3)C23CCC3)cc1
[2]
  Activity: Active
LNCaP [3]
  Activity: Active

## Cc1ccc(N2C(=S)N(c3ccc(C#N)c(C(F)(F)F)c3)C(=O)C23CCN(C)CC3)cc1
LNCaP [6]
  Activity: inactive

## CC1(C)C(=O)N(c2ccc(C#N)c(C(F)(F)F)c2)C(=S)N1CCCN=[N+]=[N-]
LNCaP [6]
  Activity: Active

## CC1(C)C(=O)N(c2ccc(C#N)c(C(F)(F)F)c2)C(=S)N1CCCCCN=[N+]=[N-]
LNCaP [6]
  Activity: Active

## COC(=O)c1ccc(N2C(=S)N(c3ccc(C#N)c(C(F)(F)F)c3)C(=O)C2(C)C)cc1
[2]
  Activity: Active

## Cc1ccc(N2/C(=N/c3ccc(C#N)c(C(F)(F)F)c3)S/C(=N\C(=S)Nc3ccc(C#N)c(C(F)(F)F)c3)C2(C)C)cc1
[2]
  Activity: Active
LNCaP [3]
  Activity: Active

## CN(C)C(=O)CCCc1ccc(N2C(=S)N(c3ccc(C#N)c(C(F)(F)F)c3)C(=O)C23CCC3)cc1
LNCaP [5]
  Activity: Active

## N#Cc1ccc(N2C(=O)C3(CCC3)N(c3ccc(N4CCNCC4)cc3)C2=S)cc1C(F)(F)F
LNCaP [8]
  inhibition: Active

## CC1(C)C(=O)N(c2ccc(C#N)c(C(F)(F)F)c2)C(=S)N1c1ccc(O)cc1
LNCaP [6]
  Activity: Active
[7]
  Activity: Active
LNCaP [1]
  Activity: Active

## CNC(=O)c1ccc(N2C(=S)N(c3ccc(C#N)c(C(F)(F)F)c3)C(=O)C23CCC3)cc1
[2]
  Activity: Active

## CCC1C(=O)N(c2ccc(C#N)c(C(F)(F)F)c2)C(=S)N1c1ccc(C)cc1 (stereo not drawn)
[7]
  Activity: inactive

## N#Cc1ccc(N2C(=O)C3(CCC3)N(c3ccc(O)cc3F)C2=S)cc1C(F)(F)F
[2]
  Activity: Active

From ChEMBL document CHEMBL1155462, “Structure-activity relationship for thiohydantoin androgen receptor antagonists for castration-resistant prostate cancer (CRPC)” (J Med Chem, 2010)
